# A selection: hits, their analogues and other compounds. The true share with any hit is near 1.5%.
# Cneo AK release – Cryptococcus neoformans lysis via adenylate kinase release; C. neoformans lysis, adenylate kinase release luminescence, 4 h; normalised: neutral wells 0, clomiphene wells 100; AID 651654; 360,000 compounds, 0.2% hits; lysis activity, % at 15 µM;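 active = mean lysis activity across replicates of at least 80%, whatever share of replicates individually reach that level; inactive = mean lysis activity below 80%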
#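 Material – log-phase Cryptococcus neoformans yeast cells · Input – 5 × 10^6 yeast cells/mL · Medium – fresh YPD growth medium · Doses – single compound concentration per well · Timing – static 4 h at 37 °C with compound, 1 h detection · Detection – adenylate kinase release luminescence · Read-out – signal increase indicating cell lysis · Control set – Clomiphene as positive lysis control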
# C2C12 statin – suppression of simvastatin myotoxicity; 330,000 compounds, 0.78% hits; C2C12 myotubes + simvastatin, ATP luminescence, 48 h; scaled: DMSO 0, geranylgeraniol control 100; rescue of ATP level, % at 7.49 µM;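 active = mean ATP rescue above about 67%, or every replicate alone reaching that limit, limit read from the data, passing the limit was not always enough; inconclusive = no clear call, values can overlap the other calls; inactive = mean under the limit and some replicate under it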;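 note: myotubes were challenged with 10 µM simvastatin during compound exposure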
# SUMO Mot1 rescue – inhibitors of SUMOylation pathway: yeast Mot1-301 growth rescue; S. cerevisiae Mot1-301 growth rescue, ATP luminescence, 38.5C; percent above DMSO median, 100 means doubled; growth rescue, % at 18.8 µM; 320,000 compounds, 1% hits;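 active = every valid replicate shows activation above 250% relative to neutral control wells; inactive = the rest, any valid replicate at or below 250%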;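 note: OY570 slx delta 5 strain wells were the positive control but not used for scaling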
# The depositor's hits bear a star; ? = inconclusive; · = not tested or not shown.
SMILES,Cneo AK release,C2C12 statin,SUMO Mot1 rescue
Cc1n[nH]c(=O)nc1NCCN(C)C,1.0,-11.1,-13.5
CC(C)C(=O)Nc1ccc2c(c1)C(=O)N(C)[C@@H]1CC[C@@H](CC(=O)NC3CCCC3)O[C@@H]1CO2,·,30.9,·
C[C@@H]1CN([C@@H](C)CO)C(=O)c2cccc(NC(=O)c3nc4ccccc4s3)c2O[C@H]1CN(C)Cc1ccc(C(=O)Nc2ccccc2N)cc1,-1.1,100.6*,·
CN1C(=O)c2cc(NC(=O)Nc3ccc(F)cc3)ccc2OC[C@H]2O[C@@H](CC(=O)NC3CCC3)CC[C@H]21,44.0,-30.9,·
C=C(C)C1CC=C(C)/C(=N/NC(=O)c2ccc(NC(=O)CC)cc2)C1 (centres undefined),3.7,119.0*,2.1
COc1ccc(NC(=O)C(CC(C)C)NC(=O)C2CCC(C)CC2)c(OC)c1 (centres undefined),-2.1,5.1,-2.3
Cc1ccc(CSCc2ccc(C(=O)NCC3CCCO3)o2)cc1 (centres undefined),-0.2,·,120.8
COc1ccc(OC)c(C(O)c2nc3ccccc3n2C(C)C)c1 (centres undefined),-3.9,10.1,303.9*
Cc1cccc(/C=N\Nc2cn[nH]c(=O)c2Cl)c1,-0.5,101.8*,-7.5
Cc1ccccc1-n1c2nc(=O)n(C)c(=O)c-2cc2ccccc21,1.8,·,168.8
C[C@@H]1CCCCO[C@H](CN(C)C(=O)CCCN(C)C)[C@@H](C)CN([C@H](C)CO)C(=O)c2cc(NC(=O)Cc3ccccc3)ccc2O1,115.6*,·,·
Cc1c(C)c2c(OCC(=O)N3CCC(C(N)=O)CC3)cc3c(c2oc1=O)CCC(C)(C)O3,0.8,3.0,610.1*
Cc1c(C(=O)Oc2cccc3ccccc23)cnn1-c1ccccc1,-2.2,100.1*,-9.7
COC(=O)[C@H]1[C@H]2C[C@@H]3c4[nH]c5cc(OC)ccc5c4CCN3C[C@H]2C[C@@H](OC(=O)c2cc(OC)c(OC)c(OC)c2)[C@@H]1OC,0.4,7.5,350.9*
O=C(C1CC1)N1CCCCN2[C@H](C1)[C@@H](c1ccc(C#CC3(O)CCCC3)cc1)[C@@H]2CO,-0.8,·,·
Oc1ccccc1C=NNc1nc2ccccc2s1,-2.7,6.2,·
O=C(C[C@@H]1CC[C@H]2[C@@H](COC[C@H](O)CN2C(=O)c2ccccn2)O1)NC1CCC1,-0.8,-11.8,·
CCCC1=C(C(=O)OCC)C(/C=C/c2ccccc2)n2ncnc2N1 (centres undefined),-0.9,-1.3,248.6
C[C@H]1CN([C@@H](C)CO)C(=O)Cc2cc(NC(=O)CCC(F)(F)F)ccc2O[C@H]1CN(C)Cc1ccc(Oc2ccccc2)cc1,-0.3,10.3,·
Cc1cccc(C(=O)N2CCc3cc(-c4nc(NC(=O)CN5CCCC5)sc4C)ccc32)c1,-2.0,-20.0,-16.8
COc1ccccc1NC(=O)Nc1ccc2c(c1)C(=O)N(C)C[C@H](OC)[C@H](C)CN[C@H](C)CO2,-4.3,-15.8,·
COc1ccc(NC(=O)CN(C)C(=O)/C=C/c2cn(-c3ccccc3)nc2-c2cccs2)cc1,·,-5.4,-11.8
CCSc1nc2c([nH]c3ccccc32)c(=O)n1C,-1.3,-17.5,-20.5
O=[N+]([O-])c1ccc(N2CCCCC2)s1,-6.2,124.5*,1.4
CCC(=O)Nc1ccc2c(c1)C(=O)N(C)C[C@@H](OC)[C@H](C)CN(C(=O)Cc1ccccn1)[C@H](C)CO2,-2.0,8.9,·
SMILES,Cneo AK release,C2C12 statin,SUMO Mot1 rescue
Cc1nn(C)c(Cl)c1C(=O)NCC(=O)O,·,-5.0,84.9
C[C@H](CO)N1C[C@H](C)[C@@H](CN(C)C(=O)Cc2ccccc2)Oc2ncc(-c3ccc(F)cc3)cc2C1=O,-0.6,7.9,·
C[C@@H]1CCCCO[C@H](CN(C)S(=O)(=O)c2ccc(F)cc2)[C@H](C)CN([C@H](C)CO)C(=O)c2cc(NC(=O)Nc3ccc(F)cc3)ccc2O1,52.6,·,·
Cc1ccccc1S(=O)(=O)N1[C@@H](c2ccccc2)C(C(=O)O)=CC[C@H]1c1ccc(Cl)cc1,-4.4,-0.8,25.7
CCCNC(=O)N[C@@H]1CC[C@H](CC(=O)NC2CCCCC2)O[C@@H]1CO,-0.6,2.8,·
CO[C@H]1CN(C)C(=O)c2ccc(NC(=O)C3CCCC3)cc2OC[C@H](C)N(S(C)(=O)=O)C[C@H]1C,1.0,-1.2,·
Cc1cc(C(=O)OCC(=O)Nc2cc(C(F)(F)F)ccc2N2CCOCC2)c(C)o1,-6.6,94.0*,3.0
Cc1ccc(S(=O)(=O)NC2CCN(Cc3cccc(OCCO)c3)CC2)cc1,-0.3,·,·
CCOC(=O)C1=C(N)c2ccccc2CC1C(C)C (centres undefined),4.1,122.7*,-7.1
CCN1CCCC1CNC(=O)c1c(O)c2c([nH]c1=O)CCCC2 (centres undefined),0.3,118.9*,8.2
C[C@H](CO)N1C[C@H](C)[C@@H](CN(C)C)Oc2ncc(C#CC3CCCCC3)cc2C1=O,·,-5.3,·
C[C@@H]1CN([C@@H](C)CO)C(=O)Cc2cc(NC(=O)CCCCCC(=O)Nc3ccccc3N)ccc2O[C@@H]1CN(C)Cc1ccc(C(F)(F)F)cc1,1.2,-16.9,·
COCC(=O)N(C)C[C@@H]1Oc2cc(-c3ccc(OC)cc3)ccc2S(=O)(=O)N([C@H](C)CO)C[C@H]1C,1.8,12.9,·
N#C[C@H]1C(O)C(O)c2ccccc2N1C(=O)c1ccccc1 (some centres undefined),0.1,-11.7,716.3*
Cc1cc(C)n(-c2ccc(C(=O)OC(C)C)cc2)n1,1.0,10.8,2.5
COc1ccccc1NC(=O)COC(=O)c1cnc(C)cn1,0.6,11.3,5.6
C[C@H](CO)N1C[C@H](C)[C@@H](CN(C)Cc2ccc(C(F)(F)F)cc2)Oc2ccc(NC(=O)C3CCCCC3)cc2CC1=O,1.7,70.9*,·
O=C(C[C@H]1CC[C@@H]2[C@H](COC[C@@H](O)CN2S(=O)(=O)c2ccccc2Cl)O1)NCc1ccccc1Cl,-3.9,15.1,·
CC(CNS(=O)(=O)c1ccccc1)Sc1ncccn1 (centres undefined),4.0,·,346.1*
CCc1ccccc1NC(=O)CSc1nnc(CNC(=O)c2ccco2)n1C,-7.5,4.8,-16.7
C[C@H]1CN([C@@H](C)CO)C(=O)c2cc(NC(=O)C3CCCCC3)ccc2O[C@@H]1CN(C)S(=O)(=O)c1cn(C)cn1,-5.5,2.7,·
CCOc1ccc2[nH]c(C(=O)N/N=C/c3ccccc3OC)cc2c1,-0.7,-18.8,-6.4
CN1C(=O)c2cc(NC(=O)c3ccc(F)c(F)c3)ccc2OC[C@H]2O[C@@H](CC(=O)N[C@@H]3CCN(Cc4ccccc4)C3)CC[C@@H]21,4.3,-2.6,·
N#C/C(=C\c1ccc(O)c(O)c1)C(=O)NCCc1ccccc1,-1.9,2.5,273.9*
Cc1ccc(-c2nnn(CC(=O)N(CCCO)C(C(=O)NC3CCCC3)c3ccc(Cl)cc3)n2)o1 (centres undefined),-0.9,79.7*,-6.4
SMILES,Cneo AK release,C2C12 statin,SUMO Mot1 rescue
COc1ccc(N(CC(=O)NCc2ccco2)S(C)(=O)=O)cc1,1.4,3.3,6.0
CN1c2ccc(Br)cc2[C@H]2[C@H](CCN2S(=O)(=O)c2cccc(F)c2)[C@@H]1CO,-8.7,32.0,·
COc1ccc(S(=O)(=O)Nc2ccc3c(c2)CC(=O)N([C@@H](C)CO)C[C@H](C)[C@H](CN(C)Cc2ccc4c(c2)OCO4)O3)cc1,3.4,1.6,·
O=C(CCN1CCCCC1)N[C@@H]1CC[C@@H](CCNS(=O)(=O)c2ccccc2)O[C@H]1CO,26.2,11.6,·
COc1ccccc1-c1ccc2c(c1)[C@@H]1[C@@H](CCN1S(=O)(=O)c1cccc(C)c1)[C@H](CO)N2,7.3,17.3,·
COc1ccccc1-c1noc(-c2ccccc2C(=O)NCc2ccco2)n1,-1.0,-9.9,-4.7
NC(=O)c1cc2c(s1)-c1cc(Cl)ccc1SC2,·,-17.3,351.1*
CO[C@@H]1CN(C)C(=O)c2cc(NC(=O)c3ccc(F)cc3)ccc2OC[C@@H](C)NC[C@@H]1C,1.8,0.4,·
O=C(N[C@H]1CC[C@H](CC(=O)N2CCOCC2)O[C@H]1CO)c1ccc2c(c1)OCO2,-1.4,1.7,·
CN1C(=O)c2cccc3c(S(=O)(=O)N(C)C)ccc1c23,118.0*,3.6,-9.7
